Measurements as given in BindingDB's records for doi:10.1016/s0960-894x(02)00170-1 (Kingston University, 2002).
pIC50: −log10 of the molar value.

These compounds were tested against T1, Steryl-sulfatase (Homo sapiens, UniProt P08842) (assay: Compound was evaluated for its inhibitory activity against estrone sulfatase enzyme).
T1 sequence (P08842 whole entry): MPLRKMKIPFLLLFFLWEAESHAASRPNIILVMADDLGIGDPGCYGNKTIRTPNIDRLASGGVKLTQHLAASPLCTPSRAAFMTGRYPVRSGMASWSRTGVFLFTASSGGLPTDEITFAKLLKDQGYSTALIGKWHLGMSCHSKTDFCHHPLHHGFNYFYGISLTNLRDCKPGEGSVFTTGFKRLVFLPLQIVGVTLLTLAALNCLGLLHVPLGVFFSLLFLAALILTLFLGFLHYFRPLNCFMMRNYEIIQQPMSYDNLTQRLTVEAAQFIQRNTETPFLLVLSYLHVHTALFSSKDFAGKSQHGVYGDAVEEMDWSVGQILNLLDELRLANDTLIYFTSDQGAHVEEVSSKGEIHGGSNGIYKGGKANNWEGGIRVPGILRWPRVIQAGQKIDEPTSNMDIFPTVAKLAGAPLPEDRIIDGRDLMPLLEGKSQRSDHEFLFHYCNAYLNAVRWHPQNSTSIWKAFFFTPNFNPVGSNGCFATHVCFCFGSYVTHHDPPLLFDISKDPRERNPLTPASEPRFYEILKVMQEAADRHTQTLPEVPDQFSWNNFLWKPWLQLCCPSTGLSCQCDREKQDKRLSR
Summary of the method: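 They are added to tubes holding [3H]estrone sulfate (300,000 dpm) and inhibitor, which was dried from ethanol under nitrogen. Incubation runs 20 min at 37 °C and is quenched with toluene. Radioactivity in the toluene extract is counted. Triplicates are run alongside no-inhibitor controls and boiled-microsome blanks.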
In the case of COC(=O)c1ccc(-c2ccc(OS(N)(=O)=O)cc2)cc1, the pIC50 was 5.28. CCCCOC(=O)c1ccc(-c2ccc(OS(N)(=O)=O)cc2)cc1 showed a pIC50 of 5.24. Work on CCOC(=O)c1ccc(-c2ccc(OS(N)(=O)=O)cc2)cc1 yielded a pIC50 of 5.38. NS(=O)(=O)Oc1ccc(-c2ccccc2)cc1 [Sulfamic acid biphenyl-4-yl ester] gave a pIC50 of 4.12. In the case of Cc1cc(=O)oc2cc(OS(N)(=O)=O)ccc12 [4-methyl-2-oxo-2H-chromen-7-yl sulfamate], the pIC50 was 5.00. Compound CCCOC(=O)c1ccc(-c2ccc(OS(N)(=O)=O)cc2)cc1 has a pIC50 of 5.46. With N#Cc1ccc(-c2ccc(OS(N)(=O)=O)cc2)cc1 the pIC50 was 5.17.
